This note sets out measurements from ChEMBL document CHEMBL1275525, “Activity of hydroxyurea against Leishmania mexicana” (2008).

Converted amounts (≈) assume the structure as drawn. The source made the active and inactive calls. The rule behind the calls is not given here.

Assay [1] deals with Leishmania mexicana. Kind of assay: Antileishmanial activity against Leishmania mexicana MHOM/MX/00/Tab3 infected in BALB/c mouse macrophage measured on day 6 by hemocytometer. It counts as functional. The conditions noted are these: MHOM/MX/00/Tab3, 144 h, read-out: ED50 (the source's name). In a few lines:
(§1)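 Peritoneal resident macrophages from male BALB/c mice (20-25 g) were pooled, washed, plated at 10^6 cells/ml, and left to adhere for 24 h at 32°C in 5% CO2. Adherent cells were infected with 10^7 mid-log amastigote-like forms for 48 h, then washed. Drug was given at 0.01-100 µg/ml for 3, 6, 9 or 12 days at 32°C. After removal, plates moved to 26°C; released promastigotes were hemacytometer-counted 6 days later. Inhibition = 100 x (Tc − Tp)/Tc; triplicate.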

Assay [2] deals with Leishmania mexicana. Kind of assay: Antileishmanial activity against Leishmania mexicana MNYC/BZ/62/M379 infected in BALB/c mouse macrophage measured on day 6 by hemocytometer. In kind it is functional. To be noted: MNYC/BZ/62/M379, 144 h, read-out: ED50 (the source's name). The method in brief:
as §1

For assay [3], the system named is Leishmania mexicana. Kind of assay: Antileishmanial activity against Leishmania mexicana infected in BALB/c mouse macrophage assessed as growth inhibition at 10 ug/ml after 12 days by hemocytometer. In kind it is functional. The conditions noted are these: 288 h. The method in brief: as §1
The test system of assay [4] is Leishmania mexicana. Kind of assay: Antileishmanial activity against Leishmania mexicana infected in BALB/c mouse macrophage assessed as growth inhibition at 0.01 ug/ml after 3 days by hemocytometer. It counts as functional. The conditions noted are these: 72 h. The method in brief:
as §1

The subject of assay [5] is Leishmania mexicana. Kind of assay: Antileishmanial activity against Leishmania mexicana MNYC/BZ/62/M379 infected in BALB/c mouse macrophage assessed as growth inhibition at 1 ug/ml after 6 days by hemocytometer. In kind it is functional. The method in brief:
(§2)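 Resident peritoneal macrophages from male BALB/c mice were plated at 10^6 cells/ml and incubated for 24 h at 32°C in 5% CO2. Adherent cells were infected with 10^7 mid-log amastigote-like forms for 48 h at 32°C, then washed. Drug was applied for 6 days at 32°C, then replaced with drug-free medium and shifted to 26°C. Released promastigotes were counted by hemacytometer 6 days later, in triplicate. Inhibition = 100×(Tc−Tp)/Tc versus untreated.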

The test system of assay [6] is Leishmania mexicana. Kind of assay: Antileishmanial activity against Leishmania mexicana MNYC/BZ/62/M379 promastigotes at 100 ug/ml after 48 hrs by hemocytometer. In kind it is functional, organism-based.
Assay [7] relates to Leishmania mexicana. Kind of assay: Antileishmanial activity against Leishmania mexicana MHOM/MX/00/Tab3 infected in BALB/c mouse macrophage assessed as growth inhibition at 1 ug/ml after 6 days by hemocytometer. It counts as functional. The method in brief: as §2
The test system of assay [8] is Leishmania mexicana. Kind of assay: Antileishmanial activity against Leishmania mexicana infected in BALB/c mouse macrophage assessed as growth inhibition at 100 ug/ml after 3 days by hemocytometer. It counts as functional, organism-based. In a few lines: as §1
Assay [9] has as its system Leishmania mexicana. Kind of assay: Antileishmanial activity against Leishmania mexicana infected in BALB/c mouse macrophage assessed as growth inhibition at 0.01 ug/ml after 12 days by hemocytometer. In kind it is functional. The conditions noted are these: 288 h. The method in brief: as §1
In assay [10] the test system is Leishmania mexicana. Kind of assay: Antileishmanial activity against Leishmania mexicana infected in BALB/c mouse macrophage assessed as growth inhibition at 1 ug/ml after 12 days by hemocytometer. It counts as functional. To be noted: 288 h. The method in brief: as §1
For assay [11], the system named is Leishmania mexicana. Kind of assay: Antileishmanial activity against Leishmania mexicana MNYC/BZ/62/M379 infected in BALB/c mouse macrophage assessed as growth inhibition at 100 ug/ml after 6 days by hemocytometer. It counts as functional. The conditions noted are these: MNYC/BZ/62/M379, 144 h. The method in brief:
as §1

Assay [12] has as its system Leishmania mexicana. Kind of assay: Antileishmanial activity against Leishmania mexicana promastigotes assessed as parasite burden at 100 ug/ml after 8 days by hemacytometer.
In assay [13] the test system is Leishmania mexicana. Kind of assay: Cell cycle arrest in Leishmania mexicana assessed as accumulation at G2/M phase at 100 ug/ml after 48 hrs by fluorescence-activated cell sorter. In kind it is functional, organism-based. In a few lines: (§3)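 Mid-log promastigotes were exposed 48 h at 26°C to 1, 10 or 100 µg/ml, washed in PBS with 0.02 M EDTA, and fixed in cold methanol for 24 h. They were then stained 20 min at 25°C with RNase I (50 µg/ml) and PI (25 µg/ml), kept on ice, and analysed by FACS for DNA content.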

In assay [14] the test system is Leishmania mexicana. Kind of assay: Antileishmanial activity against Leishmania mexicana promastigotes assessed as parasite burden at 10 ug/ml after 8 days by hemacytometer.
For assay [15], the system named is Leishmania mexicana. Kind of assay: Antileishmanial activity against Leishmania mexicana MNYC/BZ/62/M379 promastigotes assessed as survival rate after 6 days by hemocytometer. It counts as functional. In a few lines: (§4)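 Promastigotes were grown cell-free at 26°C in DMEM with 10% heat-inactivated FCS, with drug at 0.01–100 µg/ml. Parasite density was counted by hemacytometer every other day, and the value was taken on day 6. Data were recorded in triplicate, and experiments were run four times.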

In assay [16] the test system is Leishmania mexicana. Kind of assay: Cell cycle arrest in Leishmania mexicana assessed as accumulation at G2/M phase at 1 ug/ml after 48 hrs by fluorescence-activated cell sorter. It counts as functional, organism-based. In a few lines:
as §3

Assay [17] relates to Leishmania mexicana. Kind of assay: Antileishmanial activity against Leishmania mexicana infected in BALB/c mouse macrophage assessed as growth inhibition at 0.1 ug/ml after 3 days by hemocytometer. It counts as functional. The conditions noted are these: 72 h. The method in brief:
as §1

Assay [18] relates to Leishmania mexicana. Kind of assay: Antileishmanial activity against Leishmania mexicana infected in BALB/c mouse macrophage assessed as growth inhibition at 10 ug/ml after 3 days by hemocytometer. It counts as functional. To be noted: 72 h. The method in brief:
as §1

Assay [19] has as its system Leishmania mexicana. Kind of assay: Antileishmanial activity against Leishmania mexicana MNYC/BZ/62/M379 infected in BALB/c mouse macrophage assessed as growth inhibition at 10 ug/ml after 6 days by hemocytometer. In kind it is functional. The method in brief: as §2
Assay [20] relates to Leishmania mexicana. Kind of assay: Antileishmanial activity against Leishmania mexicana MHOM/MX/00/Tab3 promastigotes assessed as survival rate after 6 days by hemocytometer. It counts as functional. The method in brief: as §4
Assay [21] deals with Leishmania mexicana. Kind of assay: Antileishmanial activity against Leishmania mexicana MHOM/MX/00/Tab3 infected in BALB/c mouse macrophage assessed as growth inhibition at 10 ug/ml after 6 days by hemocytometer. In kind it is functional. The method in brief: as §2
The subject of assay [22] is Leishmania mexicana. Kind of assay: Antileishmanial activity against Leishmania mexicana MHOM/MX/00/Tab3 promastigotes at 100 ug/ml after 48 hrs by hemocytometer. It counts as functional, organism-based.
Assay [23] concerns Leishmania mexicana. Kind of assay: Antileishmanial activity against Leishmania mexicana infected in BALB/c mouse macrophage assessed as growth inhibition at 1 ug/ml after 3 days by hemocytometer. In kind it is functional. The conditions noted are these: 72 h. The method in brief:
as §1

Assay [24] deals with Leishmania mexicana. Kind of assay: Cell cycle arrest in Leishmania mexicana assessed as accumulation at G2/M phase at 10 ug/ml after 48 hrs by fluorescence-activated cell sorter. It counts as functional, organism-based. The method in brief:
as §3

The subject of assay [25] is Leishmania mexicana. Kind of assay: Antileishmanial activity against Leishmania mexicana MNYC/BZ/62/M379 promastigotes at 10 ug/ml after 48 hrs by hemocytometer. It counts as functional, organism-based.
For assay [26], the system named is Leishmania mexicana. Kind of assay: Antileishmanial activity against Leishmania mexicana MHOM/MX/00/Tab3 infected in BALB/c mouse macrophage assessed as growth inhibition at 100 ug/ml after 6 days by hemocytometer. It counts as functional. The conditions noted are these: MHOM/MX/00/Tab3, 144 h. In a few lines:
as §1

In assay [27] the test system is Leishmania mexicana. Kind of assay: Antileishmanial activity against Leishmania mexicana MNYC/BZ/62/M379 promastigotes measured on day 6 by hemocytometer. It counts as functional. The conditions noted are these: MNYC/BZ/62/M379, 144 h, read-out: ED50 (the source's name). The method in brief: (§5)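 Promastigotes were cultured cell-free at 26°C in DMEM with 10% heat-inactivated FCS, with hydroxyurea at 0.01-100 µg/ml. Density was counted by hemacytometer every other day, and inhibition versus untreated control was taken on day 6 of culture.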

Assay [28] has as its system Leishmania mexicana. Kind of assay: Antileishmanial activity against Leishmania mexicana MHOM/MX/00/Tab3 promastigotes at 10 ug/ml after 48 hrs by hemocytometer. It counts as functional, organism-based.
In assay [29] the test system is Leishmania mexicana. Kind of assay: Antileishmanial activity against Leishmania mexicana MHOM/MX/00/Tab3 promastigotes measured on day 6 by hemocytometer. It counts as functional. The conditions noted are these: MHOM/MX/00/Tab3, 144 h, read-out: ED50 (the source's name). The method in brief:
as §5

For assay [30], the system named is Leishmania mexicana. Kind of assay: Antileishmanial activity against Leishmania mexicana promastigotes assessed as parasite burden at 1 ug/ml after 8 days by hemacytometer.
For assay [31], the system named is Leishmania mexicana. Kind of assay: Antileishmanial activity against Leishmania mexicana infected in BALB/c mouse macrophage assessed as growth inhibition at 0.1 ug/ml after 12 days by hemocytometer. In kind it is functional. The conditions noted are these: 288 h. The method in brief: as §1
Assay [32] deals with Leishmania mexicana. Kind of assay: Antileishmanial activity against Leishmania mexicana MHOM/MX/00/Tab3 infected in BALB/c mouse macrophage assessed as growth inhibition at 25 ug/ml after 6 days by hemocytometer. It counts as functional, organism-based.
Assay [33] deals with Leishmania mexicana. Kind of assay: Antileishmanial activity against Leishmania mexicana MNYC/BZ/62/M379 infected in BALB/c mouse macrophage assessed as growth inhibition at 25 ug/ml after 6 days by hemocytometer. It counts as functional, organism-based.

For `NC(=O)NO` [HYDROXYUREA], the EC50 in [1] is 0.015 µg/mL (≈ 0.197 µM); in assay [2], 0.015 µg/mL (≈ 0.197 µM); in assay [27] it was 0.05 µg/mL (≈ 0.657 µM); in assay [29], 0.05 µg/mL (≈ 0.657 µM). Also, the inhibition at 10 µg/mL came to 98% in [3]; 93% in [18]; 100% in [19] (MNYC/BZ/62/M379, 144 h); 100% in assay [21] (MHOM/MX/00/Tab3, 144 h). Moreover, the inhibition at 0.01 µg/mL came to 44% in assay [4] and 67% in [9]. For the same compound, the inhibition at 1 µg/mL in assay [5] (MNYC/BZ/62/M379, 144 h) turned out to be 94%; in assay [7] (MHOM/MX/00/Tab3, 144 h), 96%; in assay [10], 94%; in assay [23] it was 87%. The result in assay [6], in [13], in assay [22], in [24], in assay [25] and in [28] was Active. Further, the inhibition result in assay [8] is “Active”. For the same compound, the inhibition at 100 µg/mL in assay [11] and in [26] was 100% each time. Further, the Activity in assay [12] came to 0 mL⁻¹; in [14], 4.3 ×10⁶ /ml; in assay [30], 8.5 ×10⁶ /ml. Besides, the Survival was 11.6% in [15] and 3.1% in assay [20]. The result in assay [16] was inactive. The inhibition at 0.1 µg/mL in assay [17] stood at 72%; in assay [31], 85%.
As for MEGLUMINE ANTIMONATE, the inhibition turned out to be 33% in assay [5]; 32% in assay [7]; 69% in [19]; 77% in [32]; 54% in [21]; 93% in [33].

In general, inhibition refers to the percentage by which the read-out fell short of the control.
